Results published in ChEMBL document CHEMBL4732199, “Potent and orally bioavailable CDK8 inhibitors: Design, synthesis, structure-activity relationship analysis and biological evaluation” (Eur J Med Chem, 2021).
Activity calls are given as the source filed them. The rule behind the calls is not given here.

Assays:
[1] = molecular target: CDK18/Cyclin Y (Homo sapiens) (UniProt Q07002+Q8ND76); assay: Inhibition of CDK18/Cyclin Y (unknown origin) at 1 uM; format: protein-complex assay
In short: (§1)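 Residual activity of each kinase with compound at 1 µM, measured in a contracted radioisotope-based kinase profiling assay and expressed as % kinase activity remaining.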

[2] = molecular target: CDK17/Cyclin-Y (Homo sapiens) (UniProt Q00537+Q8ND76); assay: Inhibition of CDK17/Cyclin Y (unknown origin) at 1 uM; format: protein-complex assay; in short: as §1
[3] = molecular target: Cyclin-dependent kinase 5/CDK5 activator 1 (Homo sapiens) (UniProt Q00535+Q15078); assay: Inhibition of CDK5/p35 (unknown origin) at 1 uM; format: protein-complex assay; in short: as §1
[4] = molecular target: CDK3/Cyclin E (Homo sapiens) (UniProt P24864+Q00526); assay: Inhibition of CDK3/cyclin-E (unknown origin) at 1 uM; format: protein-complex assay; in short: as §1
[5] = system: Glycogen synthase kinase-3 beta (Homo sapiens), P49841 [UNDEFINED MUTATION]; assay: Inhibition of human GSKbeta H350L mutant (2 to 3nd residues) at 1 uM using YRRAAVPPSPSLSRHSSPHQS(p) EDEEE as substrate incubated for 40 mins in presence of [gamma-33P]-ATP by scintillation counting method relative to control
In short: (§2)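 Single-point screen of residual kinase activity (%) at 1 µM compound. Run as a contract radiometric [γ-33P]-ATP kinase assay, either the KinaseProfiler service or the HotSpot assay. ATP was set at the experimentally determined Km(ATP) of each kinase.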

[6] = molecular target: Protein kinase C theta type (Homo sapiens, UniProt Q04759); assay: Inhibition of human full length PKCtheta at 1 uM using histone H1 as substrate incubated for 40 mins in presence of [gamma-33P]-ATP by scintillation counting method relative to control; in short: as §2
[7] = Dissociation constant, pKa of the compound by UV spectrometric titration method; format: physicochemical
[8] = Toxicity in BALB/c mouse assessed as disordered chondrocyte columns at 70 mg/kg, po administered once daily for 7 days and measured on day 15; format: organism-based; conditions: in vivo, 168 h, time 7 day
[9] = AUC in BALB/c mouse at 2 mg/kg, iv measured up to 24 hrs by LC-MS/MS analysis; conditions: in vivo
[10] = Cmax in BALB/c mouse at 2 mg/kg, iv measured up to 24 hrs by LC-MS/MS analysis; conditions: in vivo
[11] = Cmax in BALB/c mouse at 10 mg/kg, po measured up to 24 hrs by LC-MS/MS analysis; conditions: in vivo
[12] = Tmax in BALB/c mouse at 10 mg/kg, po measured up to 24 hrs by LC-MS/MS analysis; conditions: in vivo
[13] = Half life in BALB/c mouse at 2 mg/kg, iv measured up to 24 hrs by LC-MS/MS analysis; conditions: in vivo
[14] = Half life in BALB/c mouse at 10 mg/kg, po measured up to 24 hrs by LC-MS/MS analysis; conditions: in vivo
[15] = Volume of distribution at steady state in BALB/c mouse at 2 mg/kg, iv measured up to 24 hrs by LC-MS/MS analysis; conditions: in vivo, read-out: Vdss

Chain of Protein kinase C theta type (Q04759 whole entry, looked up): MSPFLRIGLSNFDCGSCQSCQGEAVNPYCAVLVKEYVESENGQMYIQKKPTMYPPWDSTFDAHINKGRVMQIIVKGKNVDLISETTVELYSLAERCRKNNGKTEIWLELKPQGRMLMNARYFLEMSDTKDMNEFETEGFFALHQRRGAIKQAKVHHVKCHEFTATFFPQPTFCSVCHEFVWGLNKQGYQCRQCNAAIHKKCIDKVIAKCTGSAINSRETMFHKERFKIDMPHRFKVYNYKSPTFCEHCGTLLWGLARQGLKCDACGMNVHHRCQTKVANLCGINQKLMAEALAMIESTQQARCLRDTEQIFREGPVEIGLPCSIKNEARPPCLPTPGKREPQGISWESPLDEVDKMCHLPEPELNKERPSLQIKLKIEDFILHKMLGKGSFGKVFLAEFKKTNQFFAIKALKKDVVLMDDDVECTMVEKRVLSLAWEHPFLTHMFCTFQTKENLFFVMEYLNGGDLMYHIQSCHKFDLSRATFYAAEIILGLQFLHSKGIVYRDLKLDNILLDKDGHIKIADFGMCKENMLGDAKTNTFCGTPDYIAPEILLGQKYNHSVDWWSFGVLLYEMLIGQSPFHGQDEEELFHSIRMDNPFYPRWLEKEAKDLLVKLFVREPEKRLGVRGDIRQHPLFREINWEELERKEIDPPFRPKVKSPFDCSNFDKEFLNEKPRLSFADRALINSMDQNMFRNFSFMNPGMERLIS
Chain of Glycogen synthase kinase-3 beta (Homo sapiens), P49841 [UNDEFINED MUTATION] (P49841 whole entry, looked up, stated change not applied): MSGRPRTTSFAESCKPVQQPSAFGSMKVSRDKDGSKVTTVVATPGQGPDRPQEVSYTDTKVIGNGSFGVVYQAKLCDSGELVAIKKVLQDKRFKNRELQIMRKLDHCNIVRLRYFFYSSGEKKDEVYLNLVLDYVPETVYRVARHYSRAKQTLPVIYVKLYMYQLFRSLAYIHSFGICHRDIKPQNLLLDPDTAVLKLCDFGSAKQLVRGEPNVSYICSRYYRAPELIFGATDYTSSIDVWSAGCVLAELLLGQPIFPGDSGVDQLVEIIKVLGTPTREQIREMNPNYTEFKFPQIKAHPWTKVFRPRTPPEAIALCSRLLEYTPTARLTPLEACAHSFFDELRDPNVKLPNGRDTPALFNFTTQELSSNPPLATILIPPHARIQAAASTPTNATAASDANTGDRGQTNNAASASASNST
Chain of CDK17/Cyclin-Y (Homo sapiens) (Q00537 whole entry): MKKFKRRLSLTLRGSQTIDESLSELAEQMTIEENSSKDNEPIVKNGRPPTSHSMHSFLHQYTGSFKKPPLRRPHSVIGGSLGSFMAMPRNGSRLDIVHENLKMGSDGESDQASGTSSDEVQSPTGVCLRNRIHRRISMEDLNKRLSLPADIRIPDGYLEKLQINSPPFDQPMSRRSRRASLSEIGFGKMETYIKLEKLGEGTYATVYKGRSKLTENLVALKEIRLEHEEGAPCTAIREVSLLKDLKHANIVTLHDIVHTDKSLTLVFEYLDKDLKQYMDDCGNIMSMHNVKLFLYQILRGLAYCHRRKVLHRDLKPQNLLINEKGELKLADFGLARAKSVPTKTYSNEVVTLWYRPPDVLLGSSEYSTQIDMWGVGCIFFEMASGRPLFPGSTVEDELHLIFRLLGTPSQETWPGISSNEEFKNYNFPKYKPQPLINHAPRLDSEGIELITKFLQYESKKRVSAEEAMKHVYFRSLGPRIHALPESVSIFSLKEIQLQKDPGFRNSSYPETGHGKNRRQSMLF
Chain of CDK17/Cyclin-Y (Homo sapiens) (Q8ND76 2-341 partner limits assumed): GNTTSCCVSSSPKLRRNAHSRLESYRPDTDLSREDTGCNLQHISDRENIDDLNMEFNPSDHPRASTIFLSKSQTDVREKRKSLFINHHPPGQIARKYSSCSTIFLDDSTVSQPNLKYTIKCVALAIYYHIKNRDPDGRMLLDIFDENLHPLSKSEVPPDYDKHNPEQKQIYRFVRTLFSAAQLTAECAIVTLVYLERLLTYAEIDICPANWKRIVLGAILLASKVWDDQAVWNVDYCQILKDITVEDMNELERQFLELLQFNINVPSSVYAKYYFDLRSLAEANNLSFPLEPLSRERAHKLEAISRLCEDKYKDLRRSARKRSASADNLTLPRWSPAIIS
Chain of CDK3/Cyclin E (Homo sapiens) (P24864 whole entry, looked up): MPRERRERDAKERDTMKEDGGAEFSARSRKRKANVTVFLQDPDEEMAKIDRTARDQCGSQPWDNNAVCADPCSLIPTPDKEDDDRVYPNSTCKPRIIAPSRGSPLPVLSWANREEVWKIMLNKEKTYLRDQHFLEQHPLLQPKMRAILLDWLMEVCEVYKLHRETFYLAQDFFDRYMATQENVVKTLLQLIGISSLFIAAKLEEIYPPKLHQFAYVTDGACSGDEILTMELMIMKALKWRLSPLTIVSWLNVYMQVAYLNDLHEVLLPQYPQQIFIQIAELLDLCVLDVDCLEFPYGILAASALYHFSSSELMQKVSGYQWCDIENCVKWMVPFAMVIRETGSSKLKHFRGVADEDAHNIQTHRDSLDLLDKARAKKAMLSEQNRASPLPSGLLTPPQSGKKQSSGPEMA
Chain of CDK3/Cyclin E (Homo sapiens) (Q00526 whole entry, looked up): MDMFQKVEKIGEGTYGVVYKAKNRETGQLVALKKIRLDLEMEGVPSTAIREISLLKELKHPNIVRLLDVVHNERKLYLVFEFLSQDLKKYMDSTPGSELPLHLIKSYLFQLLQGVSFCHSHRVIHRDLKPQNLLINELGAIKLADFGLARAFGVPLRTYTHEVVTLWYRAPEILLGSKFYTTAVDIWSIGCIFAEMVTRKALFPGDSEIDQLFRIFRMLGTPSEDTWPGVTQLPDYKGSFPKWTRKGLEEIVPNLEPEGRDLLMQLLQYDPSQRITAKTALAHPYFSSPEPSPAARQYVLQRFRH
Chain of Cyclin-dependent kinase 5/CDK5 activator 1 (Homo sapiens) (Q00535 whole entry): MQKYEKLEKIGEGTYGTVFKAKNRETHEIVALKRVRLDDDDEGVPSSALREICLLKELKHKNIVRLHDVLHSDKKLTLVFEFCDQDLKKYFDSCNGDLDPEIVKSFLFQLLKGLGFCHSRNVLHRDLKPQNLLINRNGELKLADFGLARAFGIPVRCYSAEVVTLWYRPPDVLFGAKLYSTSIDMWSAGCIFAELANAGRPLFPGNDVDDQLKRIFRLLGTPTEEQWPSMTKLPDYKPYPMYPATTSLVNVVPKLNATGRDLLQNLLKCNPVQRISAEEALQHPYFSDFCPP
Chain of Cyclin-dependent kinase 5/CDK5 activator 1 (Homo sapiens) (Q15078 99-307 partner limits assumed): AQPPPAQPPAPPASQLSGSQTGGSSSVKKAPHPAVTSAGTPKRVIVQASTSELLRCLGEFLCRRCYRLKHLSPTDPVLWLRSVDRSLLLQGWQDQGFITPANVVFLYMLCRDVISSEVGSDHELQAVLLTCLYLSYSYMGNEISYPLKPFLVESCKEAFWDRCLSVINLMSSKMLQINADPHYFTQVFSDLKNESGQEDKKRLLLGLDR

In the case of `O=C1NCCC12CCN(c1c(Cl)cncc1-c1cc3ccccc3o1)CC2`, the inhibition [1] is reported as “inactive”, the inhibition [2] is reported as “inactive” and the inhibition [3] is reported as “inactive”. For the same molecule, the inhibition [4] was “inactive”, the inhibition [5] was > 50% and the inhibition [6] was > 50%. The pKa [7] was 4.9, the Activity [8] was “Toxic” and the AUC at 24 h [9] was 1.39 µM·h. It also gave a Cmax [10] of 3.44 µM, a Cmax [11] of 5.01 µM and a Tmax [12] of 25.2 min. The half-life [13] was 20.4 min, the half-life [14] was 66.6 min and the Vd [15] was 1.99 L/kg.
